Columns and labels:
Rattus norvegicus [1] = species: Rattus norvegicus; test: Biodistribution of [18]Fluoro-CGP 12388 (60 minutes post injection) in bone of male wistar rats; type: ADME, organism-based, Bone element; conditions: in vivo, 1 h
Method in brief: (§1)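 Pentobarbital-anesthetized (60 mg/kg ip) male Wistar rats (200 ± 20 g) received iv saline (n = 4) or 500 μg (±)-propranolol (n = 4) <1 min before 2 MBq (30 pmol) tracer in 0.3 mL. They were killed by heart extirpation at 10 or 60 min. Plasma came from blood centrifuged 3 min at 1000g. Tissue counts are expressed as DAR, mean ± SD.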

Rattus norvegicus [2] = species: Rattus norvegicus; test: Biodistribution of [18]Fluoro-CGP 12388 (10 minutes post injection) in cerebellum of male wistar rats; type: ADME, organism-based; conditions: in vivo; method in brief: as §1
Rattus norvegicus [3] = species: Rattus norvegicus; test: Biodistribution of [18]Fluoro-CGP 12388 (10 minutes post injection) in kidney of male wistar rats; type: ADME, organism-based; conditions: in vivo; method in brief: as §1
Rattus norvegicus [4] = species: Rattus norvegicus; test: Biodistribution of [18]Fluoro-CGP 12388 (60 minutes post injection) in kidney of male wistar rats; type: ADME, organism-based; conditions: in vivo, 1 h; method in brief: as §1
Rattus norvegicus [5] = species: Rattus norvegicus; test: Biodistribution of [18]Fluoro-CGP 12388 (10 minutes post injection) in cortex of male wistar rats; type: ADME, organism-based; conditions: in vivo; method in brief: as §1
Rattus norvegicus [6] = species: Rattus norvegicus; test: Biodistribution of {18]Fluoro-CGP 12388 (60 minutes post injection) in liver of male wistar rats; type: ADME, organism-based; conditions: in vivo, 1 h
Method in brief: (§2)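 Male Wistar rats (200 ± 20 g) under ip pentobarbital (60 mg/kg). Saline given iv <1 min before tracer (controls, n = 4). Tracer (2 MBq, 30 pmol) injected iv in 0.3 mL. Rats killed by heart extirpation at 60 min and tissues dissected; plasma taken by centrifugation (3 min, 1000g). Uptake given as DAR, (cpm/g tissue)/(injected cpm/body weight g), mean ± SD.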

Rattus norvegicus [7] = species: Rattus norvegicus; test: Biodistribution of [18]Fluoro-CGP 12388 (60 minutes post injection) in lung of male wistar rats; type: ADME, organism-based; conditions: in vivo, 1 h; method in brief: as §1
Rattus norvegicus [8] = species: Rattus norvegicus; test: Biodistribution of [18]Fluoro-CGP 12388 (60 minutes post injection) in red blood cells of male wistar rats; type: ADME, organism-based; conditions: in vivo, 1 h; method in brief: as §2
Rattus norvegicus [9] = species: Rattus norvegicus; test: Biodistribution of [18]Fluoro-CGP 12388 (10 minutes post injection) in bone of male wistar rats; type: ADME, organism-based, Bone element; conditions: in vivo; method in brief: as §1
Rattus norvegicus [10] = species: Rattus norvegicus; test: Biodistribution of [18]Fluoro-CGP 12388 (10 minutes post injection) in muscle of male wistar rats; type: ADME, organism-based, Muscle tissue; conditions: in vivo; method in brief: as §1
Rattus norvegicus [11] = species: Rattus norvegicus; test: Biodistribution of [18]Fluoro-CGP 12388 (10 minutes post injection) in red blood cells of male wistar rats; type: ADME, organism-based; conditions: in vivo; method in brief: as §1
Rattus norvegicus [12] = species: Rattus norvegicus; test: Biodistribution of [18]Fluoro-CGP 12388 (60 minutes post injection) in plasma of male wistar rats; type: ADME, organism-based; conditions: in vivo, 1 h; method in brief: as §2
Rattus norvegicus [13] = species: Rattus norvegicus; test: Biodistribution of [18]Fluoro-CGP 12388 (60 minutes post injection) in cerebellum of male wistar rats; type: ADME, organism-based; conditions: in vivo, 1 h; method in brief: as §1
Rattus norvegicus [14] = species: Rattus norvegicus; test: Biodistribution of [18]Fluoro-CGP 12388 (10 minutes post injection) in liver of male wistar rats; type: ADME, organism-based; conditions: in vivo; method in brief: as §1
Rattus norvegicus [15] = species: Rattus norvegicus; test: Biodistribution of [18]Fluoro-CGP 12388 (10 minutes post injection) in plasma of male wistar rats; type: ADME, organism-based; conditions: in vivo; method in brief: as §1
Rattus norvegicus [16] = species: Rattus norvegicus; test: Biodistribution of [18]Fluoro-CGP 12388 (10 minutes post injection) in lung of male wistar rats; type: ADME, organism-based; conditions: in vivo; method in brief: as §1
[17] = Partition coefficient (logP); type: physicochemical; conditions: octanol/water
Method in brief: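 50-100 μCi of tracer in 0.1 M phosphate buffer pH 7.4 (5 mL) plus n-octanol (5 mL). Shaken vigorously for 30 min at 37 °C, five mixtures. 100 μL of each layer gamma-counted. log P from the octanol/water count ratio, n = 5. A calculated value was also obtained with Pallas 1.2.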

Rattus norvegicus [18] = species: Rattus norvegicus; test: Biodistribution of [18]Fluoro-CGP 12388 (10 minutes post injection) in spleen of male wistar rats; type: ADME, organism-based; conditions: in vivo; method in brief: as §1
Rattus norvegicus [19] = species: Rattus norvegicus; test: Biodistribution of [18]Fluoro-CGP 12388 (10 minutes post injection) in intestine of male wistar rats; type: ADME, organism-based; conditions: in vivo; method in brief: as §1
Rattus norvegicus [20] = species: Rattus norvegicus; test: Biodistribution of [18]Fluoro-CGP 12388 (60 minutes post injection) in trachea of male wistar rats; type: ADME, organism-based; conditions: in vivo, 1 h; method in brief: as §2
Rattus norvegicus [21] = species: Rattus norvegicus; test: Biodistribution of [18]Fluoro-CGP 12388 (60 minutes post injection) in muscle of male wistar rats; type: ADME, organism-based, Muscle tissue; conditions: in vivo, 1 h; method in brief: as §2
Rattus norvegicus [22] = species: Rattus norvegicus; test: Biodistribution of [18]Fluoro-CGP 12388 (10 minutes post injection) in fat of male wistar rats; type: ADME, organism-based, Adipose tissue; conditions: in vivo; method in brief: as §1
Rattus norvegicus [23] = species: Rattus norvegicus; test: Biodistribution of [18]Fluoro-CGP 12388 (10 minutes post injection) in heart of male wistar rats; type: ADME, organism-based; conditions: in vivo; method in brief: as §1
Rattus norvegicus [24] = species: Rattus norvegicus; test: Biodistribution of [18]Fluoro-CGP 12388 (60 minutes post injection) in fat of male wistar rats; type: ADME, organism-based, Adipose tissue; conditions: in vivo, 1 h; method in brief: as §1
Rattus norvegicus [25] = species: Rattus norvegicus; test: Biodistribution of [18]Fluoro-CGP 12388 (10 minutes post injection) in trachea of male wistar rats; type: ADME, organism-based; conditions: in vivo; method in brief: as §1
Rattus norvegicus [26] = species: Rattus norvegicus; test: Biodistribution of [18]Fluoro-CGP 12388 (60 minutes post injection) in heart of male wistar rats; type: ADME, organism-based; conditions: in vivo, 1 h; method in brief: as §1
Rattus norvegicus [27] = species: Rattus norvegicus; test: Biodistribution of [18]Fluoro-CGP 12388 (60 minutes post injection) in cortex of male wistar rats; type: ADME, organism-based; conditions: in vivo, 1 h; method in brief: as §1
Rattus norvegicus [28] = species: Rattus norvegicus; test: Biodistribution of [18]Fluoro-CGP 12388 (60 minutes post injection) in intestine of male wistar rats; type: ADME, organism-based; conditions: in vivo, 1 h; method in brief: as §1
Rattus norvegicus [29] = species: Rattus norvegicus; test: Biodistribution of [18]Fluoro-CGP 12388 (60 minutes post injection) in spleen of male wistar rats; type: ADME, organism-based; conditions: in vivo, 1 h; method in brief: as §2

CC(C[18F])NC[C@H](O)COc1cccc2[nH]c(O)nc12 (some centres undefined)
DAR (Rattus norvegicus [1]): 0.41 | DAR (Rattus norvegicus [2]): 0.17 | DAR (Rattus norvegicus [3]): 7.93 | DAR (Rattus norvegicus [4]): 0.91 | DAR (Rattus norvegicus [5]): 0.13 | DAR (Rattus norvegicus [6]): 0.64 | DAR (Rattus norvegicus [7]): 0.59 | DAR (Rattus norvegicus [8]): 0.39 | DAR (Rattus norvegicus [9]): 0.39 | DAR (Rattus norvegicus [10]): 0.42 | DAR (Rattus norvegicus [11]): 0.57 | DAR (Rattus norvegicus [12]): 0.35 | DAR (Rattus norvegicus [13]): 0.12 | DAR (Rattus norvegicus [14]): 1.62 | DAR (Rattus norvegicus [15]): 0.51 | DAR (Rattus norvegicus [16]): 1.37 | logP [17]: 0.44 | DAR (Rattus norvegicus [18]): 1.17 | DAR (Rattus norvegicus [19]): 1.52 | DAR (Rattus norvegicus [20]): 0.37 | DAR (Rattus norvegicus [21]): 0.3 | DAR (Rattus norvegicus [22]): 0.53 | DAR (Rattus norvegicus [23]): 1.09 | DAR (Rattus norvegicus [24]): 0.07 | DAR (Rattus norvegicus [25]): 0.7 | DAR (Rattus norvegicus [26]): 0.46 | DAR (Rattus norvegicus [27]): 0.12 | DAR (Rattus norvegicus [28]): 0.87 | DAR (Rattus norvegicus [29]): 0.41

Reference: ChEMBL document CHEMBL1130239, “Synthesis and evaluation of (S)-4-(3-(2'-[11C]isopropylamino)-2-hydroxypropoxy) -2H-benzimidazol -2-one ((S)-[11C]CGP 12388) and (S)-4-(3-((1'-[18F]-fluoroisopropyl)amino)-2-hydroxypropoxy) -2H- benzimidazol-2-one ((S)-[18F]fluoro-CGP 12388) for visualization of beta-adrenoceptors with positron …” (J Med Chem, 1997)
